Experimental data as given in ChEMBL document CHEMBL1147655, “Design and synthesis of 8-octyl-benzolactam-V9, a selective activator for protein kinase C epsilon and eta” (J Med Chem, 2006).

Key:
[1] = target: T1, Protein kinase C delta type (Homo sapiens, UniProt Q05655); assay: Displacement of [3H]phorbol 12,13-dibutyrate from PKC delta-C1A
Target sequence in this assay (Q05655 whole entry): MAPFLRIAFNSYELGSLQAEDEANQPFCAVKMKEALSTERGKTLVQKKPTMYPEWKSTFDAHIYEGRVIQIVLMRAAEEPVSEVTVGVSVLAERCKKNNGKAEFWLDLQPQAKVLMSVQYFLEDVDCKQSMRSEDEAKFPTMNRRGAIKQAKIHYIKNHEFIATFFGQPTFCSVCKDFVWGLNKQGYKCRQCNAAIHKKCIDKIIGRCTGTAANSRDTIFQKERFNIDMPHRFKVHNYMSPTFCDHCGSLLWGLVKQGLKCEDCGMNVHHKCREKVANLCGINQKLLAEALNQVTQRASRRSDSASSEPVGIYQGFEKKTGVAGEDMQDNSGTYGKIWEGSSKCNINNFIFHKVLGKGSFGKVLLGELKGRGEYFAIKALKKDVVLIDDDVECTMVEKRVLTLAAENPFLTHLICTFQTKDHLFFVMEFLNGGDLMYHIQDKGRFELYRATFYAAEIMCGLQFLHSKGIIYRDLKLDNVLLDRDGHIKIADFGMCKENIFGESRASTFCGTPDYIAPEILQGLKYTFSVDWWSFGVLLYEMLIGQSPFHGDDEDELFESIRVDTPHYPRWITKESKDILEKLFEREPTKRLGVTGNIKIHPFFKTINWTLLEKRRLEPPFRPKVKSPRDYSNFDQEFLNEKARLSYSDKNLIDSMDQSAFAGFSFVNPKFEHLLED

[2] = target: T2, Protein kinase C epsilon type (Homo sapiens) (UniProt Q02156); assay: Induction of GFP-tagged PKC epsilon translocation in HeLa cells measured as ratio of fluorescence intensity in plasma membrane to cytosol at 1 uM; format: cell-based
T2 sequence (whole entry): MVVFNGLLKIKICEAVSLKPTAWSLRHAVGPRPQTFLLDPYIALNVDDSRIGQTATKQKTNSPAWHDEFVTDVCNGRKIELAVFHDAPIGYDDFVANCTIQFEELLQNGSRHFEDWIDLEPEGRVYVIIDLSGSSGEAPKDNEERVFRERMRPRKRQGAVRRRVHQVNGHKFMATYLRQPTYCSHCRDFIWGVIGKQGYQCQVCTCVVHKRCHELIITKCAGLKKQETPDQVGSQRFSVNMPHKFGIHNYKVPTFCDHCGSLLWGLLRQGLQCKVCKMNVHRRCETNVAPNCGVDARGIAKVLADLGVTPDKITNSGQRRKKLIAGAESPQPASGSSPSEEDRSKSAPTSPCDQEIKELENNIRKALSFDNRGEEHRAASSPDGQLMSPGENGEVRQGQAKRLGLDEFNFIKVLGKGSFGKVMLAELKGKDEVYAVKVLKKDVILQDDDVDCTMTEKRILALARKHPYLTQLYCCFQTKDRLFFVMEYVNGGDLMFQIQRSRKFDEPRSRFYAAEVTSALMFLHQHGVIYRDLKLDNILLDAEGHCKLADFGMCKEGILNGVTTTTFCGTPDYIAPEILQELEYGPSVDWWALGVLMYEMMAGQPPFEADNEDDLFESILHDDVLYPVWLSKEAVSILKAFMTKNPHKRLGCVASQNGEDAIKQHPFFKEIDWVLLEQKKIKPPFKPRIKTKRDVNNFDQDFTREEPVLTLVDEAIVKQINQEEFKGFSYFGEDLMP
Summary of the method: (§1)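 HeLa cells transfected with GFP-fused PKC isozyme, cultured 16-48 h, then medium switched to HEPES buffer (135 mM NaCl, 5.4 mM KCl, 1 mM MgCl2, 1.8 mM CaCl2, 5 mM HEPES, 10 mM glucose, pH 7.3). Compound added at stated final concentration, 37 °C; confocal time series (488 nm excitation, 505-550 nm emission). R = membrane/mean cytosolic intensity from line profiles; maximum R reported, SD of at least three measurements.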

[3] = target: T3, Protein kinase C beta type (Homo sapiens, UniProt P05771); assay: Displacement of [3H]phorbol 12,13-dibutyrate from PKC beta-C1A
[4] = target: T2, Protein kinase C epsilon type (Homo sapiens); assay: Induction of GFP-tagged PKC epsilon translocation in HeLa cells measured as ratio of fluorescence intensity in plasma membrane to cytosol at 0.5 uM; format: cell-based; summary of the method: as §1
[5] = target: T2, Protein kinase C epsilon type (Homo sapiens); assay: Induction of GFP-tagged PKC epsilon translocation in HeLa cells measured as ratio of fluorescence intensity in plasma membrane to cytosol at 10 uM; format: cell-based; summary of the method: as §1
[6] = target: Protein kinase C theta type (Homo sapiens, UniProt Q04759); assay: Displacement of [3H]phorbol 12,13-dibutyrate from PKC theta-C1B
[7] = target: T3, Protein kinase C beta type; assay: Displacement of [3H]phorbol 12,13-dibutyrate from PKC beta-C1B
[8] = target: T4, Protein kinase C alpha type (Homo sapiens, UniProt P17252); assay: Displacement of [3H]phorbol 12,13-dibutyrate from PKC alpha-C1A
[9] = target: T3, Protein kinase C beta type; assay: Induction of GFP-tagged PKC beta translocation in HeLa cells measured as ratio of fluorescence intensity in plasma membrane to cytosol at 10 uM; format: cell-based; summary of the method: as §1
Target sequence in this assay (P05771 2-671 limits assumed): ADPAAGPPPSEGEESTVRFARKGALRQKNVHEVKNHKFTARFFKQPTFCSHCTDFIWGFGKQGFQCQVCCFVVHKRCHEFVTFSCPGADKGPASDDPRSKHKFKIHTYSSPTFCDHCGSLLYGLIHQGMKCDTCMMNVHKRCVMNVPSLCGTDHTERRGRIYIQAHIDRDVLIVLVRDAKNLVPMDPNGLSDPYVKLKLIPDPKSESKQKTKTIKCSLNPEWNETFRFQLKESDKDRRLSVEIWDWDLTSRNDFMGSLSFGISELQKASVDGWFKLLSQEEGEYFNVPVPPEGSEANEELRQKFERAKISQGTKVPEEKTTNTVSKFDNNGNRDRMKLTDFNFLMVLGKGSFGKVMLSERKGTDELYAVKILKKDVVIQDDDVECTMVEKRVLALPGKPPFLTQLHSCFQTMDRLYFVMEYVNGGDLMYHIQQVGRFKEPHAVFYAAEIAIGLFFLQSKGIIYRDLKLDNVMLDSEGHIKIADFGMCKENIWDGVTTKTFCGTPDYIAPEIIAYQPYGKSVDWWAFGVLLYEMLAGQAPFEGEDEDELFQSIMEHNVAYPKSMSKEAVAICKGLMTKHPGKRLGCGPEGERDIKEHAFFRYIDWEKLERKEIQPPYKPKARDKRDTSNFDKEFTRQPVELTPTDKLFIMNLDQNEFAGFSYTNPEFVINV

[10] = target: T5, Protein kinase C eta type (Homo sapiens, UniProt P24723); assay: Displacement of [3H]phorbol 12,13-dibutyrate from PKC eta-C1A
T5 sequence (P24723 whole entry): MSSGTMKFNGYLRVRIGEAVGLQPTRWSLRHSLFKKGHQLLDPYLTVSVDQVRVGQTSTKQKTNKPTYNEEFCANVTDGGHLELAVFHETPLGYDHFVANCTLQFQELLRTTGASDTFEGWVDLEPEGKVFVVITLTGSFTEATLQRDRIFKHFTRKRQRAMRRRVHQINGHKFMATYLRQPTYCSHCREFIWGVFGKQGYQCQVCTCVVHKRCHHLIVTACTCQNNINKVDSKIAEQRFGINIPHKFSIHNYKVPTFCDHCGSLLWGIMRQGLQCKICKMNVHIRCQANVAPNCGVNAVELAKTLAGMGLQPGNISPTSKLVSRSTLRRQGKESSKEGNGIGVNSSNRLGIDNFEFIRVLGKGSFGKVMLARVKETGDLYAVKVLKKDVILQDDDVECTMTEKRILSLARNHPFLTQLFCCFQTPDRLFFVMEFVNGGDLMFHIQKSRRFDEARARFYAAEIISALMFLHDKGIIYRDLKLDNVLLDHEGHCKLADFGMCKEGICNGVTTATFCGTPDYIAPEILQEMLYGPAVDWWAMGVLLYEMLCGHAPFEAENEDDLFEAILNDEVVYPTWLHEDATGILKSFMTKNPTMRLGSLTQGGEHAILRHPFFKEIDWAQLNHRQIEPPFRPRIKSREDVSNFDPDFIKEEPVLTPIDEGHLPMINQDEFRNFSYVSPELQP

[11] = target: T6, Protein kinase C gamma type (Homo sapiens, UniProt P05129); assay: Displacement of [3H]phorbol 12,13-dibutyrate from PKC gamma-C1A
[12] = target: T6, Protein kinase C gamma type; assay: Induction of GFP-tagged PKC gamma translocation in HeLa cells measured as ratio of fluorescence intensity in plasma membrane to cytosol at 10 uM; format: cell-based; summary of the method: as §1
[13] = target: T5, Protein kinase C eta type; assay: Displacement of [3H]phorbol 12,13-dibutyrate from PKC eta-C1B
[14] = target: T5, Protein kinase C eta type; assay: Induction of GFP-tagged PKC eta translocation in HeLa cells measured as ratio of fluorescence intensity in plasma membrane to cytosol at 10 uM; format: cell-based; summary of the method: as §1
[15] = target: T7, Protein kinase C epsilon type (Homo sapiens, UniProt Q02156); assay: Displacement of [3H]phorbol 12,13-dibutyrate from PKC epsilon-C1B
T7 sequence (Q02156 whole entry): T2 sequence (whole entry)

[16] = target: T1, Protein kinase C delta type; assay: Induction of GFP-tagged PKC delta translocation in HeLa cells measured as ratio of fluorescence intensity in plasma membrane to cytosol at 10 uM; format: cell-based; summary of the method: as §1
Target sequence in this assay (Q05655 whole entry, looked up): as the sequence (Q05655 whole entry) above

[17] = target: T6, Protein kinase C gamma type; assay: Displacement of [3H]phorbol 12,13-dibutyrate from PKC gamma-C1B
[18] = target: T1, Protein kinase C delta type; assay: Displacement of [3H]phorbol 12,13-dibutyrate from PKC delta-C1B
Target sequence in this assay (Q05655 whole entry): as above

[19] = target: T5, Protein kinase C eta type; assay: Induction of GFP-tagged PKC eta translocation in HeLa cells measured as ratio of fluorescence intensity in plasma membrane to cytosol at 0.5 uM; format: cell-based; summary of the method: as §1
[20] = target: T7, Protein kinase C epsilon type; assay: Displacement of [3H]phorbol 12,13-dibutyrate from PKC epsilon-C1A
[21] = target: T4, Protein kinase C alpha type; assay: Induction of GFP-tagged PKC alpha translocation in HeLa cells measured as ratio of fluorescence intensity in plasma membrane to cytosol at 10 uM; format: cell-based; summary of the method: as §1
[22] = target: T5, Protein kinase C eta type; assay: Induction of GFP-tagged PKC eta translocation in HeLa cells measured as ratio of fluorescence intensity in plasma membrane to cytosol at 1 uM; format: cell-based; summary of the method: as §1
[23] = target: T4, Protein kinase C alpha type; assay: Displacement of [3H]phorbol 12,13-dibutyrate from PKC alpha-C1B
[24] = target: T3, Protein kinase C beta type; assay: Induction of GFP-tagged PKC beta translocation in HeLa cells measured as ratio of fluorescence intensity in plasma membrane to cytosol at 1 uM; format: cell-based; summary of the method: as §1
Target sequence in this assay (P05771 2-671 limits assumed): as the sequence (P05771 2-671 limits assumed) above

[25] = target: T6, Protein kinase C gamma type; assay: Induction of GFP-tagged PKC gamma translocation in HeLa cells measured as ratio of fluorescence intensity in plasma membrane to cytosol at 1 uM; format: cell-based; summary of the method: as §1
[26] = target: T1, Protein kinase C delta type; assay: Induction of GFP-tagged PKC delta translocation in HeLa cells measured as ratio of fluorescence intensity in plasma membrane to cytosol at 1 uM; format: cell-based; summary of the method: as §1
Target sequence in this assay (Q05655 whole entry, looked up): as the sequence (Q05655 whole entry) above

[27] = target: T3, Protein kinase C beta type; assay: Induction of GFP-tagged PKC beta translocation in HeLa cells measured as ratio of fluorescence intensity in plasma membrane to cytosol at 0.5 uM; format: cell-based; summary of the method: as §1
Target sequence in this assay (P05771 2-671 limits assumed): as the sequence (P05771 2-671 limits assumed) above

[28] = target: T4, Protein kinase C alpha type; assay: Induction of GFP-tagged PKC alpha translocation in HeLa cells measured as ratio of fluorescence intensity in plasma membrane to cytosol at 1 uM; format: cell-based; summary of the method: as §1

| Ratio [2] | Ratio [4] | Ratio [5] | Ratio [9] | Ratio [12] | Ratio [14] | Ratio [16] | Ratio [19] | Ratio [21] | Ratio [22] | also measured | SMILES |
| --- | --- | --- | --- | --- | --- | --- | --- | --- | --- | --- | --- |
| 1.66 | 1.65 | 1.96 | 0.97 | 0.97 | 1.72 | 0.95 | 0.97 | 0.98 | 1.46 | Ki [1]: > 10 µM; Ki [3]: > 10 µM; Ki [6]: 0.29 µM; Ki [7]: > 10 µM; Ki [8]: > 10 µM; Ki [10]: > 10 µM; Ki [11]: > 10 µM; Ki [13]: 0.144 µM; Ki [15]: 0.51 µM; Ki [17]: 5.2 µM; Ki [18]: 0.216 µM; Ki [20]: > 10 µM; Ki [23]: > 10 µM | CCCCCCCCc1cccc2c1CC[C@@H](CO)NC(=O)[C@H](C(C)C)N2C |
| 2.73 | 2.42 | 4.29 | 2.38 | 1.53 | 1.92 | 2.41 | 1.01 | 1.79 | 1.84 | Ratio [24]: 2.39; Ratio [25]: 0.96; Ratio [26]: 0.9; Ratio [27]: 0.95; Ratio [28]: 0.97 | CCCCCCN1C[C@H]2C[C@@H](CO)NC(=O)[C@H](C(C)C)N(C)c3cccc1c32 |
